Assay results as given in ChEMBL document CHEMBL3108700, “Designing anti-inflammatory drugs from parasitic worms: a synthetic small molecule analogue of the Acanthocheilonema viteae product ES-62 prevents development of collagen-induced arthritis” (J Med Chem, 2013).
Active and inactive are the calls of the source. Unless noted, the calls are words filed in the database; no cut-off is given here.

Legend:
[1] = target: T1, Toll-like receptor 4 (Mus musculus) (UniProt Q9QUK6); experiment: Inhibition of TLR4 in C57BL/6 mouse BMDC assessed as reduction of LPS-induced IL-23 production at 5 ug/mL preincubated for 2 hrs prior to LPS challenge measured after 24 hrs by ELISA
T1 sequence (whole entry): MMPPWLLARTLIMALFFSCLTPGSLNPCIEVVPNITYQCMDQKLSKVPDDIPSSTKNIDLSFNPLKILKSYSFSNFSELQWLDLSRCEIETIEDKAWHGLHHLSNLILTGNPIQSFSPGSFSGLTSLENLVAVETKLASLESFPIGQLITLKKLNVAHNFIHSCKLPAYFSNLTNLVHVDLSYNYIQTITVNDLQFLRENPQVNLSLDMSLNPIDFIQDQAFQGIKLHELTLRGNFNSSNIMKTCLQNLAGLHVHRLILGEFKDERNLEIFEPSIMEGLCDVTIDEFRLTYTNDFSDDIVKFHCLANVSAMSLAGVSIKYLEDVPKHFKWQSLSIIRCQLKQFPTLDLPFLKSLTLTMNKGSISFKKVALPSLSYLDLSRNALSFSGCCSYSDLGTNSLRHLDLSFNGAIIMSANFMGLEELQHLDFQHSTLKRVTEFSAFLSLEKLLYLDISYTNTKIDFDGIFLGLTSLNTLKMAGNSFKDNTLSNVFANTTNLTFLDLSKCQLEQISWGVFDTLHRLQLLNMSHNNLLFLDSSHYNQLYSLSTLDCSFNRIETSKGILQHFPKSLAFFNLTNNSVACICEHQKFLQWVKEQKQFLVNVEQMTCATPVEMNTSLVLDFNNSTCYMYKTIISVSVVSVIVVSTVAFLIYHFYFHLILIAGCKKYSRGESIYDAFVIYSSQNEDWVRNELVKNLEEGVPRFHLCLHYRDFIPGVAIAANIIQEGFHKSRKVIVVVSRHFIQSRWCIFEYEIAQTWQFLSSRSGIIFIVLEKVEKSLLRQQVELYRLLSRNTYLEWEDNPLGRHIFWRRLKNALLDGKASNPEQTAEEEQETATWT
Summary of the method: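 C57BL/6 bone marrow DCs were generated in complete RPMI with 10 ng/mL GM-CSF. They were preincubated ± compound at 5 μg/mL for 2 h, then stimulated with LPS for 24 h. TNF-α, IL-6 and IL-23 in conditioned medium were measured by ELISA. Values are means of triplicates ± SEM pooled from 4 experiments.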

Mus musculus = experiment: Antiinflammatory activity in DBA/1 mouse collagen-induced arthritis model assessed as reduction in serum level of IL-17 at 50 ug/kg, sc administered 2 days prior to collagen challenge continued till day 21 post collagen challenge by ELISA; type: functional, organism-based
Summary of the method: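 Serum IL-17 was measured by ELISA in CIA mice dosed subcutaneously (1 μg/dose or PBS) on days −2, 0 and 21. Values are the mean of triplicate analyses per individual mouse (PBS n = 12, treated n = 13).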

[2] = Cytotoxicity against CpG-stimulated BALB/c mouse BMDM assessed as loss of cell viability at 5 ug/mL preincubated for 18 hrs followed by CpG challenge measured after 24 hrs by 7-AAD staining-based flow cytometric analysis
Summary of the method: (§1)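 BALB/c bone marrow macrophages (2 × 10^5/well) were rested 24 h in complete RPMI, then given 5 μg/mL compound for 18 h. Cells were stained with 7-AAD for 10 min on ice and the dead fraction read by flow cytometry. One experiment is representative of two.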

[3] = Cytotoxicity against BLP-stimulated BALB/c mouse BMDM assessed as loss of cell viability at 5 ug/mL preincubated for 18 hrs followed by BLP challenge measured after 24 hrs by 7-AAD staining-based flow cytometric analysis; summary of the method: as §1
[4] = target: T1, Toll-like receptor 4 (Mus musculus); experiment: Inhibition of TLR4 in BALB/c mouse BMDM assessed as reduction of LPS-stimulated IL-6 production at 0.2 ug/ml preincubated for 18 hrs followed by LPS challenge measured after 24 hrs by ELISA
[5] = target: T2, Toll-like receptor 9 (Mus musculus) (UniProt Q9EQU3); experiment: Inhibition of TLR9 in BALB/c mouse BMDM assessed as downregulation of CpG-stimulated IL-12p40 level at 5 ug/ml preincubated for 18 hrs followed by CpG challenge measured after 24 hrs by ELISA relative to control
T2 sequence (whole entry): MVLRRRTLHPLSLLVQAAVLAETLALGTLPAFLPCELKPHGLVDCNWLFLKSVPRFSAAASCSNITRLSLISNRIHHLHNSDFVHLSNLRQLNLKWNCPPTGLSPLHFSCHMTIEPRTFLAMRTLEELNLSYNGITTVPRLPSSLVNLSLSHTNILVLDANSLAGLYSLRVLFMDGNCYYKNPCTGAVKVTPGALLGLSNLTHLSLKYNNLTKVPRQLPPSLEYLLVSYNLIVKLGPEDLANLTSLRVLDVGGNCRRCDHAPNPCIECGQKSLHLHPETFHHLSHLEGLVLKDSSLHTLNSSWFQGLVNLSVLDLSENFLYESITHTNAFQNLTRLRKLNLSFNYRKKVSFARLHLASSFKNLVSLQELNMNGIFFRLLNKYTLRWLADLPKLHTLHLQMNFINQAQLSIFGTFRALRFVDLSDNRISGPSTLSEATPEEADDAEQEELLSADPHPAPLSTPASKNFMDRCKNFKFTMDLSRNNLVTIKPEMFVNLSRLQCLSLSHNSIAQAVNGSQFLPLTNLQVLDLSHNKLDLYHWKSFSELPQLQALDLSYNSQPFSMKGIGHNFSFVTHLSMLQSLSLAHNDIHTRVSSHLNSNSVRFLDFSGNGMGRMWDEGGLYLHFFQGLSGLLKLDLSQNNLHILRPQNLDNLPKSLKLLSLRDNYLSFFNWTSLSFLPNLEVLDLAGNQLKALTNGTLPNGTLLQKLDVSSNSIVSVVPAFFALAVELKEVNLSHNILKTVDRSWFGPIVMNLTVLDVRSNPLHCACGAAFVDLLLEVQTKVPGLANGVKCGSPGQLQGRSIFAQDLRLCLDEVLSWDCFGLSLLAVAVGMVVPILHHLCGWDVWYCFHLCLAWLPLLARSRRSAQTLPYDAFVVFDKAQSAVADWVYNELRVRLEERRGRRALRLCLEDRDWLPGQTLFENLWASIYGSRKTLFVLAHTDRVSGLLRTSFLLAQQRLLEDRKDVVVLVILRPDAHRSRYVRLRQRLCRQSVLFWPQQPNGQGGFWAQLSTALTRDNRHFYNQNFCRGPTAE
Summary of the method: (§2)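 BALB/c male bone marrow macrophages were differentiated 7 days with L929 supernatant (≥99% CD11b+/F4/80+). Cells were plated at 2 × 10^5/well in triplicate, rested overnight, and given compounds at 5 μg/mL for 18 h. They were then stimulated with 100 ng/mL S. minnesota LPS, 10 ng/mL Pam3CSK4 (BLP) or 0.01 μM CpG for 24 h. Supernatant IL-12p40 and IL-6 were measured by ELISA (sensitivity 16 pg/mL).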

[6] = target: T1, Toll-like receptor 4 (Mus musculus); experiment: Inhibition of TLR4 in BALB/c mouse BMDM assessed as downregulation of LPS-stimulated IL-12p40 level at 5 ug/ml preincubated for 18 hrs followed by LPS challenge measured after 24 hrs by ELISA relative to control; summary of the method: as §2

CN(C)CCS(=O)(=O)Cc1ccc(Br)cc1
inhibition [1]: Active
Activity (Mus musculus): inactive
Activity [2]: Non-toxic
Activity [3]: Non-toxic
inhibition [4]: inactive
inhibition [5]: Active
inhibition [6]: Active
